STAT1 act = STAT1 signaling activators, primary screen, cell-based, HTS, luciferase reporter; NIH 3T3 STAT1-luciferase reporter, IFN-gamma, luminescence; 100% = IFN-gamma alone, no compound; hit rate 2.6% among 200,000; activation (% of control), % at 5.5 µM;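 active means activation above the screen-wide mean activation plus 3 SD, cut at about 130% in these data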;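 further: raw ratio to IFN-gamma control signal so 100% means no change and 0% no light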
FLuc act counter = FLuc activators, initial screening, artefact control for FLuc-dependent activation tests, biochemical, ATPlite luminescence; Luciferin 4-monooxygenase (Photinus pyralis), P08659; ATPlite luciferase biochemical, 10 min; 0 = ATP-free wells, 1 = DMSO control; activation factor at 10 µM; 200,000 tested, under 10 active; AID 1027, 2008;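 active means luciferase activation factor, scaled between plate controls, of at least 2 with compound at 10 µM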
Target sequence (P08659 whole entry, looked up): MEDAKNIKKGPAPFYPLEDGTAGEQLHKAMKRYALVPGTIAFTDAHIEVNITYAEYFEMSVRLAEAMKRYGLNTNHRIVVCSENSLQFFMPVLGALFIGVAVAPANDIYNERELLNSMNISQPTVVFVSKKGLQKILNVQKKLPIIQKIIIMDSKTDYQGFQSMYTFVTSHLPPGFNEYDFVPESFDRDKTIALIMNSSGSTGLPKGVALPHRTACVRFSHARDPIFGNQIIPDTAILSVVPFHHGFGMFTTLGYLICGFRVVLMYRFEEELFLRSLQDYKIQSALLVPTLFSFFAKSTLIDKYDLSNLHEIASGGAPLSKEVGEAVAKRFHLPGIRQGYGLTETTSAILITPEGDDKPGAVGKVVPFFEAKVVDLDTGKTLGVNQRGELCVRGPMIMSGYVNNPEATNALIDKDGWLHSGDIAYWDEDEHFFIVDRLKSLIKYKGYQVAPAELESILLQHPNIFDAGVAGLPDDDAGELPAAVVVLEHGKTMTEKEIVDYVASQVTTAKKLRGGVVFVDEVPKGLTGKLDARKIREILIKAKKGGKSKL
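Material: luciferase plus luciferin reagent, cell-free. Medium: PBS buffer for ATP. Also added: ATP substrate, dispensed from a 10.24 µM working solution in PBS. Doses: test compounds dosed from 2 mM stocks in 100% DMSO. Incubation: 10 min post-reagent at room temperature. Technique: light output (luminescence). Read-out basis: luminescence gain marking luciferase activators.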
APP 5'UTR act = activators of APP 5'UTR luciferase reporter, primary screen, SH-SY5Y cells | SH-SY5Y APP 5'UTR luciferase reporter, luminescence; zero percent = DMSO vehicle wells | activation, % at 2 µM | hit rate 1% among 190,000;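 active means activation above a set limit, based on mean plus 3 SD of controls, cut at about 140% in these data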
NF-kB expr up = activators of NF-kB expression in neurons, primary screen, cell-based, HTS; human neuronal cells, NF-kB reporter expression; hits give high values; fold change at 12.5 µM; hit rate 1.6% among 190,000; AID 1239, 2008; in the data active means fold change above about 3.3
FLuc inh counter = firefly luciferase enzyme inhibitors, primary screen, artefact control for luciferase-based inhibitor screens, biochemical, luminescence, ATPLite. Luciferin 4-monooxygenase (Photinus pyralis), P08659. 10 min. inhibition, % at 10 µM. hit rate 1.5% among 200,000. AID 1006, 2008;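 active means inhibition above about 50% when tested at 10 µM, limit read from the data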
The depositor's hits bear a star. Compounds with a hit are over-represented: about 4.1% of the library has one in this group of screens.

SMILES | STAT1 act | FLuc act counter | APP 5'UTR act | NF-kB expr up | FLuc inh counter
C/C(=N\NC(=O)c1cccc(S(=O)(=O)Nc2cccc(Cl)c2)c1)c1cccs1 | 105 | 1.1 | 2 | 1.2 | -6
O=C(Nc1ccc2c(c1)OCCO2)c1cccnc1 | 129* | 0.8 | 27 | 1.5 | 17
Cc1ccc(NC(=O)Cn2nnc(C(=O)NCc3ccco3)c2N)cc1 | 95 | 1 | -22 | 1.1 | -1
O=C(/C=C/c1ccc(Cl)c(Cl)c1)NC1=NCCS1 | 134* | 1 | 25 | 1.6 | 3
Nc1ccc2nc(-c3ccccc3)[nH]c2c1 | 131* | 0.4 | 57 | 1.2 | 57*
CN1C(CC(=O)c2ccccc2)CCCC1CC(O)c1ccccc1 (stereo unspecified) | 103 | 1 | 3 | 1.3 | -4
O=C(OCc1cccc([N+](=O)[O-])c1)c1ccncc1 | 100 | 1.1 | 6 | 0.94 | -6
O=c1c(Br)c(NCc2ccccc2)cnn1-c1ccc(F)cc1 | 129* | 1.1 | 21 | 1.9 | -9
Cc1ccc(OCC(=O)N2CCCCC2)c(Br)c1 | 119 | 1 | 7 | 1.9 | 0
CCOC(=O)c1c(NC(=O)Cn2ccsc2=N)sc(C)c1C | 104 | 1.1 | 2 | 1.4 | -8
CCCOC1CCCN(C(=O)CCc2nnc(Cc3cccc(C)c3)o2)C1 (stereo unspecified) | 143* | 1.1 | 13 | 2.1 | -7
CCCCC(=O)OCC(=O)c1ccc(OCC)cc1 | 95 | 0.5 | 34 | 1.3 | 53*
Cc1ccc(NC(=O)N2CCc3ccccc32)cc1 | 90 | 0.1 | 170* | 8.1* | 90*
Nc1cccc(C(=O)OCC(=O)Nc2cccc3c2C(=O)c2ccccc2C3=O)c1 | 100 | 1.1 | -10 | 1.1 | -6
CC(C)CNC(=O)COc1ccccc1[N+](=O)[O-] | 104 | 1.1 | 15 | 1.4 | -7
Cc1c(NC(=O)Nc2ccc(Cl)cc2)c(=O)n(-c2ccccc2)n1C | 95 | 1 | 3 | 0.98 | 1
O=C(NC(=S)Nc1ccc(N2CCOCC2)c(Cl)c1)c1cccs1 | 110 | 0.9 | 73 | 1.1 | 7
COc1ccc(CCNC(=O)c2ccc(CN3CCOCC3)cc2)cc1 | 105 | 1 | 3 | 1.4 | 0
c1ccc(-c2onc3cc4c(cc23)OCCO4)cc1 | 146* | 0.8 | 88 | 3.8* | 22
CN1CCN(/N=C/c2ccc(-c3ccccc3)cc2)CC1 | 116 | 0.9 | 75 | 3.8* | 11
c1ccc(CCNc2nc(-c3cccnc3)cs2)cc1 | 133* | 0.8 | 26 | 1.8 | 17
COc1ccc(-c2ccc(SCc3ccccn3)nn2)cc1OC | 102 | 1 | 22 | 1 | 0
CCn1ncc(/C=C/C(=O)c2ccccc2)c1C | 133* | 0.2 | 198* | 2.1 | 82*
CCN(CC)c1ccc(NC(=O)/C=C\c2ccccc2Cl)cc1 | 122 | 0.6 | 15 | 1.6 | 38
Cc1ccc(C(=O)N2c3ccccc3CC2C)o1 (stereo unspecified) | 148* | 0.5 | 134 | 1.1 | 46
SMILES | STAT1 act | FLuc act counter | APP 5'UTR act | NF-kB expr up | FLuc inh counter
CCOc1cc(/C=N/NC(=O)c2cccs2)cc([N+](=O)[O-])c1O | 129* | 0.9 | 70 | 0.92 | 5
Nc1ccc(Oc2cccc(Oc3ccc(N)cc3)c2)cc1 | 63 | 1 | -49 | 0.45 | -1
O=C(Nc1cccc(Cl)c1)c1ccc(OC(=S)N2CCOCC2)cc1 | 130* | 0.9 | 157* | 1.9 | 12
Cc1ccc(-c2nc3ccc(C(=O)O)cc3nc2-c2ccc(C)cc2)cc1 | 86 | 1.1 | 17 | 1.2 | -5
Cc1ccc(-c2nc(C#N)c(NCc3ccco3)o2)cc1 | 113 | 1 | 73 | 3.6* | 4
Cc1ccccc1OCc1nc2c3c(ncn2n1)-c1ccccc1CC31CCCC1 | 100 | 1 | 1 | 1.2 | -2
Cc1ccc(C(=O)Nc2nnc(C)s2)o1 | 107 | 1 | -10 | 1.2 | -4
CC(NC(=O)CCc1nnc(Cc2cccc(C(F)(F)F)c2)o1)C1CC1 (stereo unspecified) | 126 | 1.1 | 28 | 2 | -6
